Laboratory results: ChEMBL document CHEMBL4477243, “Discovery and SAR of a novel series of potent, CNS penetrant M4 PAMs based on a non-enolizable ketone core: Challenges in disposition” (Bioorg Med Chem Lett, 2016)

Key:
[1] = molecular target: T1, Muscarinic acetylcholine receptor M4 (Homo sapiens, UniProt P08173); assay: Positive allosteric modulation activity at human M4 receptor expressed in CHO cells co-expressing Gqi5 protein assessed as potentiation of EC20 acetyl choline-induced response by calcium mobilization assay; type: functional, cell-based
T1 sequence (P08173 whole entry): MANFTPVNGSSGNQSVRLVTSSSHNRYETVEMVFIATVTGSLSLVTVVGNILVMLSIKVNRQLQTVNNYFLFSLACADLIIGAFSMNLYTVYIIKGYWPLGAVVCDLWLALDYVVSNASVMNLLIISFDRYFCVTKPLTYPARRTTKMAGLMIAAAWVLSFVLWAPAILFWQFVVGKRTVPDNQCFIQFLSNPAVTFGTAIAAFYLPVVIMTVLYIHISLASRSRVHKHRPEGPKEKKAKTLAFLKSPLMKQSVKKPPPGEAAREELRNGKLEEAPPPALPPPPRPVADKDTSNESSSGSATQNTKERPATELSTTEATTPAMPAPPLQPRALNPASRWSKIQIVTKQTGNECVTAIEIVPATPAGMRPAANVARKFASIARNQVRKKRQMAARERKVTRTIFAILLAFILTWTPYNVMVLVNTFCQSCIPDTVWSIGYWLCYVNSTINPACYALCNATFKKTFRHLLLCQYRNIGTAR
In short: (§1)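 Calcium mobilization in CHO cells stably co-expressing human or rat M4 with the chimeric Gqi5 protein. Test compound given with a fixed EC20 concentration of acetylcholine. Potency reported as EC50; efficacy as % of the acetylcholine maximum. Means of three independent experiments, each in triplicate.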

[2] = molecular target: T2, Muscarinic acetylcholine receptor M4 (Rattus norvegicus, UniProt P08485); assay: Positive allosteric modulation activity at rat M4 receptor expressed in CHO cells co-expressing Gqi5 protein assessed as potentiation of EC20 acetyl choline-induced response by calcium mobilization assay; type: functional, cell-based; details: read-out: EC50; in short: as §1
T2 sequence (P08485 whole entry): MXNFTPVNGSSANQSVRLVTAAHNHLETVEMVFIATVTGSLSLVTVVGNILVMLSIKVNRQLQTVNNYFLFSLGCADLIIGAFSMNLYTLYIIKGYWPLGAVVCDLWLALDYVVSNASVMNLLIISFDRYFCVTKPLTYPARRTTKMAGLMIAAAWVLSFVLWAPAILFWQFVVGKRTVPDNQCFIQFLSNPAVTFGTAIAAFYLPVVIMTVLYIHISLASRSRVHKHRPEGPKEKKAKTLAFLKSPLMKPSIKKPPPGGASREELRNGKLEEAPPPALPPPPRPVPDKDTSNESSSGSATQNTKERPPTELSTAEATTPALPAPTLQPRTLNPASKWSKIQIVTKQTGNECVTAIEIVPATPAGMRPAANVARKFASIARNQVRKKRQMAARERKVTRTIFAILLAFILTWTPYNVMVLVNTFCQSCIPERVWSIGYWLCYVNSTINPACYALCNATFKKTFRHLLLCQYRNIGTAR

Cytochrome P450 = assay: Inhibition of Cytochrome P450 (unknown origin); type: ADME, protein assay; details: human
Cytochrome P450 1A2 = molecular target: T3, Cytochrome P450 1A2 (Homo sapiens, UniProt P05177); assay: Inhibition of CYP1A2 (unknown origin); type: ADME
T3 sequence (P05177 whole entry): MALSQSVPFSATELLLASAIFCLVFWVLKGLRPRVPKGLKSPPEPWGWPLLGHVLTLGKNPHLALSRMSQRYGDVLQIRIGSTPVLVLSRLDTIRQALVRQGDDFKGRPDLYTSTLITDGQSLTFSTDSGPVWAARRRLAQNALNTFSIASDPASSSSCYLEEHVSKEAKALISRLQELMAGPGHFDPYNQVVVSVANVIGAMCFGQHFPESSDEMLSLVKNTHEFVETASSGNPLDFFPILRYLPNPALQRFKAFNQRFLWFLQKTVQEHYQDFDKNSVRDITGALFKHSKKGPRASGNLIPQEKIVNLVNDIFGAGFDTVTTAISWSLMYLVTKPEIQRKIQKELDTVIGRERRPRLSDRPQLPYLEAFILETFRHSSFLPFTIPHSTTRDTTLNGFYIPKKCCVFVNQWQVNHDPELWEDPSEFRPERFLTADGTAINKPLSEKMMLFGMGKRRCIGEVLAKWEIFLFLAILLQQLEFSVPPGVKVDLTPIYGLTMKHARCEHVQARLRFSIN

[3] = Fraction unbound in human plasma; type: ADME, cell-free
In short: (§2)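 Plasma protein binding, reported as fraction unbound in rat and human plasma. Single experiment (n=1) run in triplicate.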

[4] = Fraction unbound in rat plasma; type: ADME, cell-free; in short: as §2
[5] = Ratio of drug level in Sprague-Dawley rat brain to plasma at 0.2 to 0.25 mg/kg, iv administered as cassette dose measured 0.25 hrs post dose; type: ADME, organism-based; details: brain and plasma
In short: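 Male Sprague-Dawley rats (n=1) received an IV cassette dose of 0.20-0.25 mg/kg. Brain and plasma sampled 0.25 hr post-administration. Total brain:plasma partition coefficient (Kp) measured; unbound coefficient (Kp,uu) calculated.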

[6] = molecular target: T4, Muscarinic acetylcholine receptor M4 (Homo sapiens) (UniProt P08173); assay: Positive allosteric modulation activity at human M4 receptor expressed in CHO cells co-expressing Gqi5 protein assessed as potentiation of EC20 acetyl choline-induced response by calcium mobilization assay relative to acetylcholine; type: functional, cell-based; in short: as §1
T4 sequence (whole entry): T1 sequence (P08173 whole entry)

[7] = molecular target: T5, Muscarinic acetylcholine receptor M4 (Rattus norvegicus) (UniProt P08485); assay: Positive allosteric modulation activity at rat M4 receptor expressed in CHO cells co-expressing Gqi5 protein assessed as potentiation of EC20 acetyl choline-induced response by calcium mobilization assay relative to acetylcholine; type: functional, cell-based; in short: as §1
T5 sequence (whole entry): T2 sequence (P08485 whole entry)

[8] = Selectivity ratio of EC50 for rat M4 receptor expressed in CHO cells co-expressing Gqi5 protein to EC50 for human M4 receptor expressed in CHO cells co-expressing Gqi5 protein; type: cell-based

Row | EC50 ([1]; read-out: EC50) | EC50 [2] | inhibition (INH) (Cytochrome P450) | inhibition (INH) (Cytochrome P450 1A2) | fraction unbound [3] | fraction unbound [4] | Kp at 0.25 h [5] | %max [6] | %max [7] | EC50 ([1]; read-out: pEC50 (converted)) | Structure (SMILES) | Ratio EC50 [8]
1 | > 10000 nM | > 10000 nM |  |  |  |  |  |  |  |  | Cc1cc(C)c2c(N)c(C(O)c3ccccc3)sc2n1 (centres undefined) | 
2 | 295 nM | 1230 nM | Not Active | Active | 0.005 to 0.18 | 0.005 to 0.18 | 0.83 to 6.95 |  |  |  | Nc1c(C(=O)c2ccncc2)sc2nc(OCc3ccncc3)c3c(c12)CCC3 | 
3 | > 10000 nM | > 10000 nM |  |  |  |  |  |  |  |  | COc1ccc(C(O)c2sc3nc(C)cc(C)c3c2N)cc1 (centres undefined) | 
4 | 380 nM | 254 nM |  |  |  |  | 11 | 69.1% | 77.2% |  | COc1ccc(CCC(=O)c2sc3nnc(C)c(C)c3c2N)cc1F | 
5 | > 10000 nM | > 10000 nM |  |  |  |  |  |  |  |  | Cc1nc2sc(C(O)c3cccnc3)c(N)c2c(C)c1Cl (centres undefined) | 
6 | 891 nM | 3550 nM | Not Active | Active | 0.005 to 0.18 | 0.005 to 0.18 |  | 76% | 68% |  | Cc1nnc2sc(C(=O)c3ccncc3)c(N)c2c1C | 
7 | > 10000 nM | > 10000 nM |  |  |  |  |  |  |  |  | Cc1nnc2sc(C(O)c3cccnc3)c(N)c2c1C (centres undefined) | 
8 | 891 nM | 1500 nM | Not Active | Active | 0.005 to 0.18 | 0.005 to 0.18 | 0.83 to 6.95 | 47% | 46% |  | Cc1cc(C)c2c(N)c(C(=O)c3ccccc3)sc2n1 | 
9 | > 10000 nM | > 10000 nM |  |  |  |  |  |  |  |  | Cc1cc(C)c2c(N)c(C(O)c3ccc(F)cc3F)sc2n1 (centres undefined) | 
10 | 479 nM | 540 nM |  |  |  |  | 11 | 59.1% | 67.9% |  | Cc1cc(C)c2c(N)c(C(=O)CCc3ccncc3)sc2n1 | 
11 | 76 nM | 417 nM | Not Active | Active | 0.005 to 0.18 | 0.005 to 0.18 |  |  |  |  | Nc1c(C(=O)c2ccncc2)sc2nc(OCCN3CCOCC3)c3c(c12)CCC3 | 
12 | 240 nM | 195 nM | Not Active | Active | 0.005 to 0.18 | 0.005 to 0.18 | 0.83 to 6.95 | 45% | 41% |  | Cc1cc(C)c2c(N)c(C(=O)c3ccc(F)c(Cl)c3)sc2n1 | 
13 | 562 nM | 3980 nM | Not Active | Active | 0.005 to 0.18 | 0.005 to 0.18 | 0.83 to 6.95 | 39% | 35% |  | Cc1cc(C)c2c(N)c(C(=O)c3ccc(F)cc3F)sc2n1 | 4 to 7
14 | 372 nM | 692 nM | Not Active | Active | 0.005 to 0.18 | 0.005 to 0.18 |  | 45% | 43% |  | Cc1nc2sc(C(=O)c3ccccc3)c(N)c2c(C)c1Cl | 
15 | > 10000 nM | > 10000 nM |  |  |  |  |  |  |  |  | COc1ccc(C(O)c2sc3nnc(C)c(C)c3c2N)cc1 (centres undefined) | 
16 | > 10000 nM | > 10000 nM |  |  |  |  |  |  |  |  | Cc1cc(C)c2c(N)c(C(O)c3ccc(O)cc3)sc2n1 (centres undefined) | 

Row | EC50 ([1]; read-out: EC50) | EC50 [2] | inhibition (INH) (Cytochrome P450) | inhibition (INH) (Cytochrome P450 1A2) | fraction unbound [3] | fraction unbound [4] | Kp at 0.25 h [5] | %max [6] | %max [7] | EC50 ([1]; read-out: pEC50 (converted)) | Structure (SMILES) | Ratio EC50 [8]
17 | 355 nM | 380 nM | Not Active | Active | 0.005 to 0.18 | 0.005 to 0.18 | 0.83 to 6.95 | 70% | 73% |  | Cc1cc(C)c2c(N)c(C(=O)c3ccc(O)cc3)sc2n1 | 
18 | > 10000 nM | > 10000 nM |  |  |  |  |  |  |  |  | Cc1nnc2sc(C(O)c3ccc(F)cc3F)c(N)c2c1C (centres undefined) | 
19 | > 10000 nM | > 10000 nM |  |  |  |  |  |  |  |  | Cc1nnc2sc(C(O)c3ccncc3)c(N)c2c1C (centres undefined) | 
20 | > 10000 nM | > 10000 nM |  |  |  |  |  |  |  |  | Nc1c(C(O)c2ccncc2)sc2nc(O)c3c(c12)CCCC3 (centres undefined) | 
21 | 105 nM | 417 nM | Not Active | Active | 0.005 to 0.18 | 0.005 to 0.18 | 0.83 to 6.95 | 74% | 95% |  | Cc1nnc2sc(C(=O)c3cccnc3)c(N)c2c1C | 
22 | > 10000 nM | > 10000 nM |  |  |  |  |  |  |  |  | Nc1c(C(O)c2ccncc2)sc2nc(OCCN3CCOCC3)c3c(c12)CCC3 (centres undefined) | 
23 | 102 nM | 166 nM | Not Active | Active | 0.005 to 0.18 | 0.005 to 0.18 |  | 76% | 67% |  | Cc1nnc2sc(C(=O)c3ccccc3)c(N)c2c1C | 
24 | > 10000 nM | > 10000 nM |  |  |  |  |  |  |  |  | Cc1cc(C)c2c(N)c(C(O)c3ccc(F)c(Cl)c3)sc2n1 (centres undefined) | 
25 | > 10000 nM | > 10000 nM |  |  |  |  |  |  |  |  | Cc1nc2sc(C(O)c3ccccc3)c(N)c2c(C)c1Cl (centres undefined) | 
26 | 37 nM | 182 nM | Not Active | Active | 0.005 to 0.18 | 0.005 to 0.18 | 0.83 to 6.95 | 63.8% | 52.7% | 75.9 nM | Nc1c(C(=O)c2ccncc2)sc2nc(O)c3c(c12)CCCC3 | 
27 | 479 nM | 490 nM | Not Active | Active | 0.005 to 0.18 | 0.005 to 0.18 | 0.83 to 6.95 | 48% | 54% |  | COc1ccc(C(=O)c2sc3nc(C)cc(C)c3c2N)cc1 | 
28 | 331 nM | 380 nM | Not Active | Active | 0.005 to 0.18 | 0.005 to 0.18 | 0.83 to 6.95 | 55% | 66% |  | Cc1nnc2sc(C(=O)c3ccc(F)cc3F)c(N)c2c1C | 
29 | > 10000 nM | > 10000 nM |  |  |  |  |  |  |  |  | Cc1nnc2sc(C(O)c3ccccc3)c(N)c2c1C (centres undefined) | 
30 | 646 nM | 1450 nM | Not Active | Active | 0.005 to 0.18 | 0.005 to 0.18 | 0.83 to 6.95 | 63% | 70% |  | COc1ccc(C(=O)c2sc3nnc(C)c(C)c3c2N)cc1 | 
31 | > 10000 nM | > 10000 nM |  |  |  |  |  |  |  |  | Nc1c(C(O)c2ccncc2)sc2nc(OCc3ccncc3)c3c(c12)CCC3 (centres undefined) | 
32 | 105 nM | 417 nM | Not Active | Active | 0.005 to 0.18 | 0.005 to 0.18 | 0.83 to 6.95 | 74% | 95% |  | Cc1nc2sc(C(=O)c3cccnc3)c(N)c2c(C)c1Cl | 
